Common to all, as to type: functional, cell-based
One assay deals with UO-31. Description: Antiproliferative activity against human UO31 cells at 10 uM incubated for 48 hrs by sulforhodamine B assay. The procedure, abridged:
(§1)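 Run by the NCI Developmental Therapeutics Program (Division of Cancer Treatment and Diagnosis) as part of the NCI60 human tumour cell line panel. Each compound was tested in vitro at a single dose of 10 μM, and the data are reported as one-dose mean graphs across the panel.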
Background: In SRB staining, fixed cells bind dye roughly in proportion to their protein.

Another assay deals with BT-549. Description: Antiproliferative activity against human BT549 cells at 10 uM incubated for 48 hrs by sulforhodamine B assay. The procedure, abridged:
(§2)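 Run by the NCI Developmental Therapeutics Program (Division of Cancer Treatment and Diagnosis) as part of the NCI60 human tumour cell line panel screen. Each compound was tested at a single dose of 10 μM. Results are reported as one-dose mean graphs.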

A further assay concerns SR. Put plainly: Antiproliferative activity against human SR cells at 10 uM incubated for 48 hrs by sulforhodamine B assay. The procedure, abridged:
as §1

The subject of the next assay is OVCAR-8. Put plainly: Antiproliferative activity against human OVCAR8 cells at 10 uM incubated for 48 hrs by sulforhodamine B assay. The procedure, abridged:
as §2

In another assay the test system is PC-3. Description: Antiproliferative activity against human PC3 cells at 10 uM incubated for 48 hrs by sulforhodamine B assay. The procedure, abridged: as §2
The test system of the next assay is 786-0. Description: Antiproliferative activity against human 786-0 cells at 10 uM incubated for 48 hrs by sulforhodamine B assay. The procedure, abridged: as §2
Another assay deals with MDA-MB-231. Description: Antiproliferative activity against human MDA-MB-231 cells at 10 uM incubated for 48 hrs by sulforhodamine B assay. The procedure, abridged: as §2
The subject of a further assay is COLO 205. Put plainly: Antiproliferative activity against human COLO205 cells at 10 uM incubated for 48 hrs by sulforhodamine B assay. The procedure, abridged:
as §2

A further assay relates to UACC-257. Put plainly: Antiproliferative activity against human UACC257 cells at 10 uM incubated for 48 hrs by sulforhodamine B assay. The procedure, abridged:
as §1

Another assay relates to CAKI-1. Put plainly: Antiproliferative activity against human Caki1 cells at 10 uM incubated for 48 hrs by sulforhodamine B assay. The procedure, abridged: as §2
The next assay has as its system K562. Put plainly: Antiproliferative activity against human K562 cells at 10 uM incubated for 48 hrs by sulforhodamine B assay. The procedure, abridged:
as §2

The subject of the next assay is OVCAR-3. Put plainly: Antiproliferative activity against human OVCAR3 cells at 10 uM incubated for 48 hrs by sulforhodamine B assay. The procedure, abridged: as §2
For a further assay, the system named is MCF7. Description: Antiproliferative activity against human MCF7 cells at 10 uM incubated for 48 hrs by sulforhodamine B assay. The procedure, abridged: as §2
In a further assay the test system is SNB-19. Put plainly: Antiproliferative activity against human SNB19 cells at 10 uM incubated for 48 hrs by sulforhodamine B assay. The procedure, abridged:
as §2

For the next assay, the system named is NCI/ADR-RES. Description: Antiproliferative activity against human NCI/ADR-RES cells at 10 uM incubated for 48 hrs by sulforhodamine B assay. The procedure, abridged: as §2
Another assay deals with EKVX. Description: Antiproliferative activity against human EKVX cells at 10 uM incubated for 48 hrs by sulforhodamine B assay. The procedure, abridged:
as §2

Calls of active or inactive are those of the source. The rule behind the calls is not given here.

For the compound `O=C(/C=C/c1ccccc1)O[C@H](c1ccccc1)[C@@H]1O[C@@H]2CC(=O)O[C@@H]2[C@H]1O`, the outcome in the assay with UO-31, in the assay with BT-549, with SR, with OVCAR-8, in the assay on PC-3 and in the assay with 786-0 was Active. Moreover, the outcome in the assay with MDA-MB-231, with COLO 205, in the assay with UACC-257, in the assay with CAKI-1, in the assay on K562 and in the assay on OVCAR-3 was Active. In addition, the outcome in the assay on MCF7, with SNB-19, in the assay with NCI/ADR-RES and in the assay on EKVX was Active.
As for `CC(=O)O[C@H](C)[C@H]1O[C@H]2CC(=O)O[C@H]2[C@@H]1O`, the result in the assay on UO-31, in the assay on BT-549, in the assay with SR, with OVCAR-8, in the assay with PC-3 and in the assay on 786-0 was inactive. Also, the outcome in the assay on MDA-MB-231, in the assay with COLO 205, with UACC-257, in the assay with CAKI-1, in the assay with K562 and in the assay with OVCAR-3 was inactive. The outcome in the assay on MCF7, in the assay with SNB-19, in the assay with NCI/ADR-RES and in the assay on EKVX was inactive.
As for `O=C1C[C@H]2O[C@H]([C@H](O)c3ccccc3)[C@H](O)[C@H]2O1`, the result in the assay with UO-31, in the assay on BT-549, in the assay with SR, in the assay on OVCAR-8, with PC-3 and in the assay with 786-0 was Active. The result with MDA-MB-231, in the assay with COLO 205, in the assay with UACC-257, with CAKI-1, in the assay with K562 and in the assay on OVCAR-3 was Active. Besides, the result with MCF7, with SNB-19, in the assay with NCI/ADR-RES and with EKVX was Active.
`CC(=O)O[C@H](C)[C@@H]1O[C@@H]2CC(=O)O[C@@H]2[C@H]1O`: the result in the assay on UO-31, in the assay on BT-549, with SR, in the assay with OVCAR-8, with PC-3 and in the assay with 786-0 was inactive. The result with MDA-MB-231, with COLO 205, in the assay on UACC-257, in the assay on CAKI-1, in the assay on K562 and in the assay on OVCAR-3 was inactive. The result in the assay with MCF7, with SNB-19, in the assay on NCI/ADR-RES and in the assay on EKVX was inactive.
Take `CC(=O)O[C@@H](C)[C@@H]1O[C@@H]2CC(=O)O[C@@H]2[C@H]1O`: the result with UO-31, with BT-549, in the assay with SR, in the assay on OVCAR-8, with PC-3 and with 786-0 was inactive. The outcome with MDA-MB-231, in the assay on COLO 205, in the assay on UACC-257, in the assay on CAKI-1, in the assay with K562 and in the assay with OVCAR-3 was inactive. The outcome with MCF7, in the assay on SNB-19, in the assay on NCI/ADR-RES and in the assay on EKVX was inactive.
For `CC(=O)O[C@@H](C)[C@H]1O[C@H]2CC(=O)O[C@H]2[C@@H]1O`, the outcome in the assay with UO-31, in the assay with BT-549, in the assay with SR, with OVCAR-8, with PC-3 and with 786-0 was inactive. For the same compound, the outcome with MDA-MB-231, in the assay on COLO 205, with UACC-257, in the assay with CAKI-1, with K562 and in the assay with OVCAR-3 was inactive. Besides, the result with MCF7, with SNB-19, in the assay on NCI/ADR-RES and with EKVX was inactive.
`O=C1C[C@H]2O[C@H]([C@@H](O)c3ccccc3)[C@H](O)[C@H]2O1`: the outcome with UO-31, in the assay on BT-549, in the assay on SR, with OVCAR-8, with PC-3 and with 786-0 was Active. Further, the result with MDA-MB-231, in the assay on COLO 205, in the assay with UACC-257, in the assay on CAKI-1, with K562 and with OVCAR-3 was Active. Moreover, the result in the assay with MCF7, with SNB-19, in the assay on NCI/ADR-RES and with EKVX was Active.

Values taken from ChEMBL document CHEMBL4118033, “Total Synthesis, Configuration Assignment, and Cytotoxic Activity Evaluation of Protulactone A” (J Nat Prod, 2017).
